SIAE inh = blocks human sialic acid acetylesterase; Q9HAT2; SIAE FP-Rh probe binding, fluorescence polarization; inhibition, % at 9.66 µM; 370,000 tested, 0.69% active; AID 1053197;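 active = inhibition above a cutoff: mean of compounds within the control limits plus 3 SD of those, cut at about 17% in these data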;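 note: 0% = plate median of compound wells and 100% = probe without SIAE protein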
Target sequence (Q9HAT2 whole entry, looked up): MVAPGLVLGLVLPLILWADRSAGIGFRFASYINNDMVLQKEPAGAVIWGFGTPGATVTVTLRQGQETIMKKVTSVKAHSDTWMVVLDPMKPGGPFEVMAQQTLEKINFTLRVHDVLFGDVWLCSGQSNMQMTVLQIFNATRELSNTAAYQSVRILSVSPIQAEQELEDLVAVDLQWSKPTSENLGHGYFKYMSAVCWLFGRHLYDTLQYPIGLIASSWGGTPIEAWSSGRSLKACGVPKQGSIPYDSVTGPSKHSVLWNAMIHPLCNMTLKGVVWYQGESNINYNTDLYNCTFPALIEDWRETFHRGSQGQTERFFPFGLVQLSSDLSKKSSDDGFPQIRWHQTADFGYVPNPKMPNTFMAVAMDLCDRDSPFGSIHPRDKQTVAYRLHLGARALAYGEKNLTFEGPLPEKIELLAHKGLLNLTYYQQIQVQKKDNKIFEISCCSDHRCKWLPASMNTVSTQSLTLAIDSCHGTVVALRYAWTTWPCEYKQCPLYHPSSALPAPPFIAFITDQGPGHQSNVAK
TDP2 inh = TDP2 (human) inhibition, absorbance primary screen. AID 720702. inhibition, % at 12.8 µM. O95551. 370,000 tested, 0.34% active. recombinant TDP2, T5PNP hydrolysis, p-nitrophenol absorbance 415 nm;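 active = inhibition above the mean of all tested compounds plus 3 SD, set per campaign, cut at about 25% in these data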;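 note: 0% = DMSO with enzyme and 100% = buffer with substrate but no TDP2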
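System – recombinant human TDP2 · Quantity – TDP2 enzyme at 120 nM final · Doses – single concentration, 12.8 µM nominal, with 1% DMSO · Incubation – 2 h at 37 °C · Measured by – epi absorbance of p-nitrophenol freed from T5PNP by hydrolysis · Read-out – % inhibition relative to enzyme-containing and enzyme-free wells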
Apaf-1 inh = blocks human Apaf-1 apoptosome activity. inhibition, % at 20 µM. 330,000 tested, 0.71% active. O14727. reconstituted apoptosome caspase-3 activity, DEVD-Rh110 fluorescence; active = inhibition of at least 40% at 20 µM;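 note: plate controls were DMSO wells for no effect and DEVD-CHO caspase inhibitor wells for full effect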
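Medium: Hepes buffer, pH 7.5 / System: biochemical Apaf-1 apoptosome reconstitution / Measured by: Rh110 fluorescence, excitation 480 nm, emission 540 nm / Times: compound with Apaf-1, dATP, procaspase-3 30 min, then 50 min reaction, room temperature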
PAD4 inh = inhibitors of human PAD4; inhibition, % at 6.36 µM; 330,000 tested, 0.41% active; AID 485272; recombinant PAD4, RCA probe fluorescence polarization;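 active = percent inhibition above a cutoff equal to the mean of all tested compounds plus 3 SD, cut at about 15% in these data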;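 note: 0% = PAD4 with RCA probe and DMSO and 100% = probe without PAD4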
GSTO1 counter = GSTO1 inhibition, counter-screen for RBBP9 inhibitors | P78417 | recombinant GSTO1, activity-based probe fluorescence polarization | inhibition, % at 5.96 µM | 300,000 tested, 1.1% active;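 active = inhibition above the campaign mean inhibition plus 3 SD, cut at about 35% in these data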;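 note: 0% = GSTO1-1 with DMSO and 100% = wells lacking GSTO1-1 enzyme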
Target sequence (P78417 whole entry, looked up): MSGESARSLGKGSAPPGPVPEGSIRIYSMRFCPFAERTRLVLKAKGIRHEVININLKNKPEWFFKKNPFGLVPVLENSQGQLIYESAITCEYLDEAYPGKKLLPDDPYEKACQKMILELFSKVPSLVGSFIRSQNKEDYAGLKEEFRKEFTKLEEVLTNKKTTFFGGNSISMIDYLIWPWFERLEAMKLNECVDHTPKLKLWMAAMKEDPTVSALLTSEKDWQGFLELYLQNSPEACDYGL
TCR-CD3 inh = blocks the human TCR-CD3 interaction | inhibition, % at 9.4 µM | AID 651800 | 360,000 tested, 0.37% active | TAMRA-labeled TCR probe fluorescence, biochemical; in the data active = inhibition above about 19%;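 note: recombinant mutant TCR 2C K166C tagged with TAMRA read by polarization; 0% = receptor in buffer alone and 100% = receptor with positive control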
GSTO1 confirm = GSTO1 (human) inhibition, confirmation. shares compounds with GSTO1 counter. recombinant GSTO1, probe fluorescence polarization. inhibition, % at 5.96 µM. 2,400 tested, 54% active. AID 2176;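 active = inhibition above the primary screen's cutoff, its mean inhibition plus 3 SD, cut at about 35% in these data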;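 note: loss of polarization as inhibitors block binding of rhodamine sulfonate ester activity probe; 0% = GSTO1 with DMSO and 100% = wells lacking GSTO1 enzyme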
PAD4 FP conf = confirmation of human PAD4 inhibitors | shares compounds with PAD4 inh | recombinant PAD4, RCA probe fluorescence polarization | inhibition, % at 6.36 µM | 1,200 tested, 28% active | AID 488796;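 active = mean inhibition across replicates above the hit cutoff set by the earlier primary screen, cut at about 15% in these data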;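 note: inhibitors block active-site labeling by the probe so polarization falls; 0% = PAD4 with probe and DMSO and 100% = probe without PAD4 enzyme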
Apaf-1 inh conf = confirmation of Apaf-1 inhibitors. shares compounds with Apaf-1 inh. reconstituted apoptosome, caspase-3 DEVD-Rh110 fluorescence. inhibition, % at 20 µM. 1,800 tested, 25% active;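 active = mean inhibition of at least 40% at 20 µM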;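 note: plate controls were DMSO wells for no effect and DEVD-CHO caspase inhibitor control wells for full effect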
Rh110 interf inh = interferes with Rh110 fluorescence, flagging false Apaf-1 inhibitors. shares compounds with Apaf-1 inh. Rh110 fluorescence interference, quenched caspase reaction. activation (fluorescence interference), % at 20 µM. 1,800 tested, under 10 active;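 active = signal rise of 40% or more at 20 µM, treated as a fluorescence artifact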
Apaf1 inh interf = shows fluorescence interference in the Apaf-1 inhibitor assay format. shares compounds with Apaf-1 inh. fluorescence interference counterscreen, Apaf-1 assay format. IC50, µM. 460 tested, under 10 active. AID 588538; call rule not given here
TDP2 confirm = confirmation of human TDP2 inhibitors. shares compounds with TDP2 inh. recombinant human TDP2, absorbance read-out. inhibition, % at 12.8 µM. 1,100 tested, 22% active; in the data active = inhibition above about 25%;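 note: 0% = vehicle with enzyme and 100% = no enzyme buffer only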
* = called active by the depositor. Rows were chosen to be rich in hits. Some 2.4% of all compounds tested hit in one or more screens of this group.

Results for COc1cc(C2C(C#N)=C(N)Oc3c2c(-c2ccccc2)nn3-c2ccccc2)cc(OC)c1OC (stereo not drawn) ?
SIAE inh: 23*; TDP2 inh: 80*; Apaf-1 inh: 16; PAD4 inh: 12; GSTO1 counter: 52*; TCR-CD3 inh: 4; GSTO1 confirm: 14; TDP2 confirm: 10

How did CC1=NN(c2ccc(C)c(C)c2)C(=O)C1C(c1cccc(O)c1)C1C(=O)N(c2ccc(C)c(C)c2)N=C1C (stereo not drawn) do in these assays?
SIAE inh: 15; TDP2 inh: 80*; Apaf-1 inh: 87*; PAD4 inh: 77*; GSTO1 counter: 51*; TCR-CD3 inh: -2; GSTO1 confirm: 32; TDP2 confirm: 19

What do the screens show for `Cc1ccc(CSc2nnc(C)c(=O)n2N)cc1`?
SIAE inh: -10; TDP2 inh: -16; Apaf-1 inh: 2; PAD4 inh: 1; GSTO1 counter: -3; TCR-CD3 inh: -3

What do the screens show for `O=C(O)C/C(=C\c1cc(Cl)c2c(c1)OCO2)c1nc2ccccc2s1`?
SIAE inh: 10; TDP2 inh: 9; Apaf-1 inh: 15; PAD4 inh: -10; GSTO1 counter: 15; TCR-CD3 inh: 7

How did Cc1ccc(C)c(S(=O)(=O)N2CCN(C(=O)CCCc3c[nH]c4ccccc34)CC2)c1 do in these assays?
SIAE inh: 8; TDP2 inh: 5; Apaf-1 inh: 20; PAD4 inh: 7; GSTO1 counter: -8; TCR-CD3 inh: 5

Results for Cc1ccccc1-c1cc2c(nn1)-c1ccccc1C2=O ?
SIAE inh: 3; TDP2 inh: 63*; Apaf-1 inh: 97*; PAD4 inh: 58*; GSTO1 counter: 75*; TCR-CD3 inh: -3; GSTO1 confirm: 70*; PAD4 FP conf: -8; Apaf-1 inh conf: 61*; Rh110 interf inh: -7; Apaf1 inh interf: >100; TDP2 confirm: 50*

What do the screens show for `NC(=O)C1CCN(CC(=O)Nc2cccc(C(=O)Nc3cccc(C(F)(F)F)c3)c2)CC1`?
SIAE inh: -3; TDP2 inh: -4; Apaf-1 inh: 3; PAD4 inh: -3; GSTO1 counter: -1; TCR-CD3 inh: -1

How did O=c1[nH]c2cc([N+](=O)[O-])ccc2c2ccc([N+](=O)[O-])cc12 do in these assays?
SIAE inh: -1; TDP2 inh: 3; TCR-CD3 inh: -4

How did CC1=NN(c2ccc(C)cc2C)C(=O)C1C(c1ccccc1O)C1C(=O)N(c2ccc(C)cc2C)N=C1C (stereo not drawn) do in these assays?
SIAE inh: 15; TDP2 inh: 79*; Apaf-1 inh: 97*; PAD4 inh: 45*; GSTO1 counter: 56*; TCR-CD3 inh: 2; GSTO1 confirm: 10; PAD4 FP conf: -16; Apaf-1 inh conf: 23; Rh110 interf inh: -2; TDP2 confirm: 12

How did C=CCn1c(NC(=O)c2ccccc2Cl)c(C#N)c2nc3ccccc3nc21 do in these assays?
SIAE inh: -1; TDP2 inh: 79*; Apaf-1 inh: 96*; PAD4 inh: 59*; GSTO1 counter: 79*; TCR-CD3 inh: 10; GSTO1 confirm: 62*; PAD4 FP conf: -2; Apaf-1 inh conf: 60*; Rh110 interf inh: 5; Apaf1 inh interf: >100; TDP2 confirm: 45*

What do the screens show for `CCOc1cc(N2CCOCC2)c(OCC)cc1NC(=O)Cn1cnc2c(=O)n(C)c(=O)n(C)c21`?
SIAE inh: -1; TDP2 inh: -2; Apaf-1 inh: -8; PAD4 inh: 2; GSTO1 counter: 5; TCR-CD3 inh: -4

How did CC(=O)N(C1=C(N2CCOCC2)C(=O)c2ccccc2C1=O)c1ccc(C(=O)O)cc1 do in these assays?
SIAE inh: 1; TDP2 inh: 40*; Apaf-1 inh: 59*; PAD4 inh: 17*; GSTO1 counter: 61*; TCR-CD3 inh: 2; GSTO1 confirm: 55*; PAD4 FP conf: -6; Apaf-1 inh conf: 55*; Rh110 interf inh: 8; Apaf1 inh interf: >100; TDP2 confirm: 24

Results for COC(=O)CCCC1=CC2=C(c3ccccc3)C(=O)C(C)(OC(=O)C3CCCC3)C(=O)C2=CN1CC(C)C (stereo not drawn) ?
SIAE inh: 0; TDP2 inh: 25*; Apaf-1 inh: 41*; PAD4 inh: -16; GSTO1 counter: 52*; TCR-CD3 inh: 10; GSTO1 confirm: 6; Apaf-1 inh conf: 19; Rh110 interf inh: 4; TDP2 confirm: 14

Results for CCCCn1c(NC(=O)c2ccc(Br)o2)c(S(=O)(=O)c2ccccc2)c2nc3ccccc3nc21 ?
SIAE inh: 3; TDP2 inh: 67*; Apaf-1 inh: 71*; PAD4 inh: -12; GSTO1 counter: 58*; TCR-CD3 inh: 5; GSTO1 confirm: 67*; Apaf-1 inh conf: 31; Rh110 interf inh: -2; TDP2 confirm: 23

What do the screens show for `COc1ccc2c(c1)-c1nc(N)sc1CC2`?
SIAE inh: 3; TDP2 inh: -4; Apaf-1 inh: 16; PAD4 inh: -6; GSTO1 counter: 6; TCR-CD3 inh: 3

What do the screens show for `O=C(OCc1cn([C@@H]2C[C@H](c3ccc(Cl)cc3)N(CC3CCCCC3)C[C@H]2O)nn1)c1ccccc1`?
SIAE inh: -3; TDP2 inh: 4; TCR-CD3 inh: -3

How did O=C(N/N=C/c1c(O)n(-c2ccc(Cl)cn2)c(=O)c2ccccc12)c1ccncc1 do in these assays?
SIAE inh: 14; TDP2 inh: -3; Apaf-1 inh: -2; PAD4 inh: -6; GSTO1 counter: 4; TCR-CD3 inh: 6

How did COc1cccc(C(C[N+](=O)[O-])c2c(C)[nH]n(-c3ccccc3)c2=O)c1 (stereo not drawn) do in these assays?
SIAE inh: 5; TDP2 inh: 28*; Apaf-1 inh: 97*; PAD4 inh: 35*; GSTO1 counter: 81*; TCR-CD3 inh: 0; GSTO1 confirm: 4; PAD4 FP conf: -1; Apaf-1 inh conf: 16; Rh110 interf inh: -7; TDP2 confirm: 21

How did O=C1NNC(c2ccccc2)=N/C1=C\c1ccco1 do in these assays?
SIAE inh: 12; TDP2 inh: -9; Apaf-1 inh: -19; PAD4 inh: 1; GSTO1 counter: 22; TCR-CD3 inh: -1

How did N#Cc1nc(-c2ccco2)oc1NCc1ccccc1Cl do in these assays?
SIAE inh: -1; TDP2 inh: -1; Apaf-1 inh: 7; PAD4 inh: -2; GSTO1 counter: -11; TCR-CD3 inh: -1

Assay outcomes deposited in PubChem BioAssay by several laboratories.
